Screening results from PubChem.
KLK5 inh – human KLK5 protease inhibitors, primary screen, biochemical, 1536-well; recombinant hK5, fluorogenic AMC substrate cleavage; 210,000 tested, 0.59% active; AID 873, 2007; inhibition, % at 5 µM; Kallikrein-5 (Homo sapiens), Q9Y337;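 active means inhibition of 40% or more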
FXIa inh 1536 – human FXIa protease inhibitors, primary screen, biochemical, 1536-well. Coagulation factor XI (Homo sapiens), P03951. inhibition, % at 5 µM. 220,000 tested, 0.14% active. purified FXIa, Boc-Glu-Ala-Arg-AMC fluorogenic substrate;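 active means inhibition of at least 40%; inactive means inhibition below 40%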;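 further: fluorescence of freed AMC excited at 355 nm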
Target sequence (P03951 19-387 limits assumed): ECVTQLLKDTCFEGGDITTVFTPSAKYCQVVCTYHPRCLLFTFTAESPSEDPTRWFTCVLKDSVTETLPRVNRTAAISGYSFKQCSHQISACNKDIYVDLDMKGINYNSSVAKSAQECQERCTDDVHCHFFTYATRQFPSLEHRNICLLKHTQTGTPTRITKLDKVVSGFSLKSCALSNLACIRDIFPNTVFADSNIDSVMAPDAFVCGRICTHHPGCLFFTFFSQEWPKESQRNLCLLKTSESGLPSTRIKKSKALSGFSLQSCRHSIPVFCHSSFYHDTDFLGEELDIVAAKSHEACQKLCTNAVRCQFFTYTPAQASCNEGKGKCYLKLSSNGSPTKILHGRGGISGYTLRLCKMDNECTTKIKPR
Target sequence (P03951 388-625 limits assumed): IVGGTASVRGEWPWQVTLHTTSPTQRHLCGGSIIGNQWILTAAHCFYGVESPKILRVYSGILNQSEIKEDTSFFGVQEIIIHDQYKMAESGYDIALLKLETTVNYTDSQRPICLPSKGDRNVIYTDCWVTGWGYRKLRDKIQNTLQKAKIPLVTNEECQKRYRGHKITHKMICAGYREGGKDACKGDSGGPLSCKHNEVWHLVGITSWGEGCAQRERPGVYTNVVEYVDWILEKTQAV
FXIIa inh – human FXIIa protease inhibitors, primary screen, biochemical, 1536-well | purified FXIIa, Boc-QGR-AMC fluorogenic substrate, 2 h | 220,000 tested, 0.3% active | inhibition, % at 5 µM | AID 800, 2007 | Coagulation factor XII (Homo sapiens), P00748; in the data active means inhibition above about 40%
Thrombin inh – human alpha-thrombin inhibitors, primary screen, counter-screen for coagulation protease inhibitor project, biochemical, 1536-well, fluorogenic AMC substrate; 220,000 tested, 0.26% active; Prothrombin (Homo sapiens), P00734; Boc-VPR-AMC fluorogenic substrate cleavage; inhibition, % at 5 µM;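 active means inhibition at or above 40%; inactive means inhibition below 40%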
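Assay system: human alpha-thrombin enzyme. Reagent: Boc-VPR-AMC substrate, 15 µM final. Compound dosing: one concentration per compound, 5 µM, with 0.2% DMSO. Incubation: room-temperature reaction. Technique: AMC fluorescence, 355/460 nm. Measure: % inhibition relative to enzyme controls and enzyme-free blanks.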
Numbers stand for hits; . = inactive; / = no result shown. In the library only some 1% were active in any assay of this set; here they are far more common.

SMILES	KLK5 inh	FXIa inh 1536	FXIIa inh	Thrombin inh
COCCCn1c(=O)/c(=C\c2ccc(OC(F)F)c(OC)c2)s/c1=C(/C#N)C(=O)NCCOC	.	.	.	.
CC(=O)Nc1ccc(NC(=O)CSc2ccccn2)cc1	.	.	.	.
Cc1cccc(C(=O)N/N=C/c2ccc(OC3CSC3)cc2)c1	.	.	.	.
COc1ccc(S(=O)(=O)NC(CCSC)C(=O)NC2CCCCC2)cc1 (stereo not given)	41.3	.	.	.
COc1ccccc1NS(=O)(=O)c1ccc(O)c(C(=O)OCC(=O)c2ccc(Cl)cc2Cl)c1	.	49.2	.	.
CC1OC(O[C@H]2CC[C@]3(C)C4C=C[C@]56OC[C@@]7(CC[C@@H](C)[C@H](C)C75)[C@H](O)C[C@@]6(C)[C@]4(C)CC[C@H]3C2(C)C)C(OC2OC(CO)C(O)C(O)C2OC2OCC(O)C(O)C2O)C(O)C1O (stereo not given in full)	.	.	.	55
CS(=O)(=O)N(CC(=O)N/N=C/c1ccccc1C(=O)O)c1cccc(Cl)c1Cl	.	.	57	.
O=C(O)[C@@H](c1ccccc1)N1Cc2ccccc2C1=O	49	.	.	.
COc1ccc(C2/C=C\CN(C(=O)C3CCCC3)CC(=O)N2Cc2ccc(F)cc2)cc1 (stereo not given)	.	.	.	.
O=C(COC(=O)CCC(=O)c1cccs1)Nc1ccccc1[N+](=O)[O-]	.	.	.	41.6
CC12CN3CC(C)(CN(C1)C3c1cc(Br)ccc1O)C2=O (stereo not given)	.	.	.	.
Cc1cc(C(=O)OCC(=O)c2cccc([N+](=O)[O-])c2)c2cccc(C)c2n1	.	.	.	61
Fc1ccccc1-c1ccc(/C=N/Nc2nc3ccccc3[nH]2)o1	.	.	.	.
CCOc1ccc(NS(=O)(=O)c2ccc(NC(=S)NC(=O)C(C)C)cc2)cc1	52.0	.	.	.
c1ccc(Cn2ccc(-c3cnc(-c4ccccc4)s3)n2)cc1	.	.	.	.
O=C(NCCCn1ccnc1)c1ccccc1NS(=O)(=O)c1ccc(F)c(F)c1	86	.	.	.
Cc1ccc(S(=O)(=O)NN2C(=O)/C(=C/c3cccs3)SC2=S)cc1	.	.	.	.
Cc1ccccc1OCCNC(=O)/C=C/c1ccccc1	.	.	.	.
COc1ccc(Cn2cc(C(=O)O)c(=O)c3ccccc32)cc1	.	.	.	.
CCOC(=O)CNC(=O)Cn1cnc2c(nnn2-c2ccc(C)cc2)c1=O	.	.	.	.
CCn1c(SCc2ccccc2)nnc1-c1cccnc1	.	.	.	.
CN1CCN(C(=O)c2cc3sc4ccccc4c3s2)CC1	.	.	.	.
CCOC(=O)C1CCCN(c2c(NCCCN(C)c3ccccc3)c(=O)c2=O)C1 (stereo not given)	41.6	.	.	.
COc1ccc(-c2ccc(CCC(=O)O)n2-c2ccccc2O)cc1	.	.	.	59
CCOC(=O)Cc1csc(NC(=O)c2sc3nc4ccc(CC)cc4cc3c2N)n1	90.6	43.1	.	.
SMILES	KLK5 inh	FXIa inh 1536	FXIIa inh	Thrombin inh
CC(C)N(CCCNC(=O)CC1Oc2ccccc2NC1=O)Cc1ccccc1 (stereo not given)	55.4	.	.	.
Cc1nn2c(=O)c3c4c(sc3nc2n1-c1ccccc1)COC(C)(C)C4	.	.	.	.
Cc1cc2ncn(S(=O)(=O)N3CCOCC3)c2cc1C	46.7	.	.	79.7
COc1ccc(NS(=O)(=O)c2ccc(NC(=S)NC(=O)C(C)C)cc2)cc1	.	.	.	.
Cc1ccc(NC(=O)CSc2nnc(CNC(=O)c3cccs3)o2)c(C)c1	.	.	.	.
COC(=O)CSc1nnc(-c2ccccc2OC)n1-c1ccc(C)cc1	42.9	.	.	46.3
Fc1ccc(-c2csc3ncnc(Nc4ccc(N5CCOCC5)cc4)c23)cc1	41.9	.	.	.
COC(=O)c1c(NC(=O)c2ccc(Br)s2)sc2c1CCC2	.	.	55	.
CC1=C(C(N)=O)C(c2ccccn2)n2nc(-c3ccccc3Cl)nc2N1 (stereo not given)	43	.	.	.
CC12CN3CC(C)(CN(C1)C3c1ccc(Br)cc1)C2=O (stereo not given)	68.3	.	.	.
CCOC(=O)CSc1nnc(-c2ccco2)n1-c1ccccc1	.	.	.	.
Cc1ccccc1C(=O)NNC(=S)NC(=O)COc1ccccc1	.	.	.	.
Cc1cccc(C)c1NC(=S)N/N=C/c1c(Cl)cccc1Cl	.	.	.	50.1
COc1ccc(NC(=O)C2CCCCN2S(=O)(=O)c2ccc(F)cc2)cc1 (stereo not given)	53.4	.	.	.
O=C(Nc1ncnc2sc3c(c12)CCCCC3)c1ccccc1	.	.	.	.
O=[N+]([O-])c1nn(-c2ccc(Cl)cc2)n(O)c1=NCc1cccnc1	.	.	.	.
Cc1c(/C(O)=C2/C(=O)C(=O)N(CCN3CCOCC3)C2c2cccs2)cnn1-c1ccccc1 (stereo not given)	.	.	105	.
CC(=O)c1ccc(N2CCN(C(=O)c3cc(-c4ccc5c(c4)OCO5)nc4ccccc34)CC2)cc1	81.5	.	.	.
NC(=O)c1c(N)sc2c1CCC2	.	.	41.2	.
COc1ccc(NC(=O)C2CCCCN2S(=O)(=O)c2ccc(F)cc2)c(OC)c1 (stereo not given)	40.8	.	.	.
CN1CCCC1CCNC1C2CC3CC(C2)CC1C3 (stereo not given)	.	.	.	.
CC(=O)c1ccc(OCC(O)CN2CCC(C)CC2)cc1 (stereo not given)	.	.	.	.
COc1ccc(C(=O)Nc2c(C(C)(C)C)nn(C)c2C(C)(C)C)cc1	.	.	.	.
CCOC(=O)c1c(NC(=O)CSc2nnc(-c3ccco3)o2)sc(C(C)=O)c1C	.	.	.	.
CC(C)c1ccc(O)c(NC(=S)NC(=O)c2cccnc2)c1	/	.	41	.
SMILES	KLK5 inh	FXIa inh 1536	FXIIa inh	Thrombin inh
NC(=O)c1c(N)sc2c1CCCCC2	.	.	.	.
CN(Cc1ccon1)Cc1cn(C)nc1-c1cccc(Cl)c1	58	.	.	.
Fc1ccc(Nc2ccc3ccccc3n2)c(F)c1	47	104	.	.
COc1ccccc1C1C(C(N)=O)=C(C)Nc2nc(-c3ccccc3Cl)nn21 (stereo not given)	.	.	.	.
CC(C)c1ccc(/C=N/NC(=O)CN(c2cccc(Cl)c2Cl)S(C)(=O)=O)cc1	.	.	.	.
CCCCc1c(C)nc2ccc(Br)cc2c1SCCC#N	47	.	.	99
Cc1nn(C)c(C)c1/C=C(/C(=O)C(C)C)n1cncn1	40.0	41.6	.	.
Cc1ccc(-c2noc(CN3CCC(C(N)=O)CC3)n2)cc1	86.3	.	.	103.8
CCc1nnc(NC(=O)c2ccc(NC(=O)C(C)C)cc2)s1	.	43.3	.	.
Cc1cc(C)nc(NS(=O)(=O)c2ccc(NC(=O)C3CC(=O)N(c4ccccc4)C3)cc2)n1 (stereo not given)	59.5	.	.	.
